Experimental data: ChEMBL document CHEMBL1124872, “Guanosine analogues. Synthesis of nucleosides of certain 3-substituted 6-aminopyrazolo[3,4-d]pyrimidin-4(5H)-ones as potential immunotherapeutic agents” (1990)

Experiments:
Assay type in all cases: functional
Semliki Forest virus [1] = assay: Effect of compound on forest virus infection in mice, Mean survival time through 21 days at 100 mg/kg dose
Method in brief: (§1)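 Female Swiss Webster mice, about 20 g, received test compound intraperitoneally in aqueous 2% sodium bicarbonate. The daily dose was split into two halves given 24 h and 18 h before lethal Semliki Forest virus inoculation. Placebo mice got 2% sodium bicarbonate alone (0.1 mL/injection). The read-outs were survivors per group and mean survival time with standard deviation.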

Semliki Forest virus [2] = assay: Effect of compound on forest virus infection in mice, Mean survival time through 21 days at 200 mg/kg dose; method in brief: as §1
Semliki Forest virus [3] = assay: Effect of compound on forest virus infection in mice at the dose of 100 mg/kg; tested over 12 mice; method in brief: as §1
Semliki Forest virus [4] = assay: Effect of compound on forest virus infection in mice at the dose of 200 mg/kg; tested over 12 mice; method in brief: as §1
Mus musculus [5] = assay: In vivo effect of Guanosines on murine NK cell activity at E:T ratio of 50:1
Method in brief: (§2)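 Mice dosed ip with 150 mg/kg in 2% aqueous sodium bicarbonate, split as 75 mg/kg b.i.d. for 1 day; controls got 2% sodium bicarbonate alone; groups of two. Spleens taken after 24 h; splenocytes tested ex vivo against 51Cr-labelled YAC-1 T-cell lymphoma targets in a 4 h 51Cr release assay, in triplicate, at two effector:target ratios.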

Semliki Forest virus [6] = assay: Effect of compound on forest virus infection in mice at the dose of 100 mg/kg; Tested over 12 mice; method in brief: as §1
Semliki Forest virus [7] = assay: Effect of compound on forest virus infection in mice at the dose of 200 mg/kg; Tested over 12 mice; method in brief: as §1
Mus musculus [8] = assay: In vivo effect of Guanosines on murine NK cell activity at E:T ratio of 100:1; method in brief: as §2
Mus musculus [9] = assay: In vivo effect of Guanosines on murin NK cell activity at E:T ratio of 100:1; method in brief: as §2
Semliki Forest virus [10] = assay: Effect of compound on forest virus infection in mice at the dose of 200 mg/kg; tested over 11 mice; method in brief: as §1

Row | Compound | Mean survival time (Semliki Forest virus [1]) | Mean survival time (Semliki Forest virus [2]) | Survivors / total (Semliki Forest virus [3]) | Survivors / total (Semliki Forest virus [4]) | Cytotoxicity (Mus musculus [5]) | Survivors / total (Semliki Forest virus [6]) | Survivors / total (Semliki Forest virus [7]) | Cytotoxicity (Mus musculus [8]) | Cytotoxicity (Mus musculus [9]) | Survivors / total (Semliki Forest virus [10])
1 | Nc1nc2c(c(C(=O)O)nn2C2O[C@H](CO)[C@@H](O)[C@H]2O)c(=O)[nH]1 (stereo partly drawn) | 6 days | 6.3 days | 1 | 3 |  |  |  |  |  | 
2 | Nc1nc2c(cnn2C2O[C@H](CO)[C@@H](O)[C@H]2O)c(=O)[nH]1 (stereo partly drawn) | 9 days | > 21 days |  |  | 26.9% | 9 | 12 | 41.1% |  | 
3 | Nc1nc2c(c(Br)nn2C2O[C@H](CO)[C@@H](O)[C@H]2O)c(=O)[nH]1 (stereo partly drawn) | 9 days | 9 days |  |  | 24.4% | 11 | 11 |  | 33.2% | 
4 | Cc1nn(C2O[C@H](CO)[C@@H](O)[C@H]2O)c2nc(N)[nH]c(=O)c12 (stereo partly drawn) | 8 days | 6.4 days | 8 |  | 17% |  |  | 29.7% |  | 6
5 | Nc1nc2c(c(N)nn2C2O[C@H](CO)[C@@H](O)[C@H]2O)c(=O)[nH]1 (stereo partly drawn) | 6.2 days | 6.8 days |  |  | 16.8% | 1 | 3 | 25% |  | 
6 | COc1nn(C2O[C@H](CO)[C@@H](O)[C@H]2O)c2nc(N)[nH]c(=O)c12 (stereo partly drawn) | 7.8 days | 8.6 days |  | 2 |  | 2 |  |  |  | 
7 | Nc1nc2c(c(=O)[nH]1)c(=O)[nH]n2C1O[C@H](CO)[C@@H](O)[C@H]1O (stereo partly drawn) | 7 days | 6.9 days |  | 0% |  |  |  |  |  | 
8 | N=c1[nH]c(=O)c2c(-c3ccccc3)nn(C3O[C@H](CO)[C@@H](O)[C@H]3O)c2[nH]1 (stereo partly drawn) | 6 days | 7.2 days | 1 | 0 |  |  |  |  |  | 
9 | Nc1nc(=O)c2sc(=O)n([C@@H]3O[C@H](CO)[C@@H](O)[C@H]3O)c2[nH]1 [ISATORIBINE] | 11.5 days | >21 days |  |  |  | 10 | 12 |  |  | 
